Experimental data as given in ChEMBL document CHEMBL1158964, “Isolation and cytotoxicity of two new flavonoids from Chrysosplenium grayanum and related flavonols” (1991).
In brackets after ≈: the same amount, converted by molar mass.

What follows are compounds tested on KB (assay: Cytotoxicity against human KB cells after 72 hrs). Details: read-out: ED50 (the source's name).
Type: functional
In short: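 KB cells kept in MEM with 5% fetal calf serum; assay run largely per NCI guidelines in 24-well plates in a CO₂ incubator. Cells assayed after 72 h by a literature procedure. ED₅₀ estimated from semi-log plots of sample concentration (μg/ml) against percent viable cells; three determinations.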
COC(=O)c1cc(O)c(OC)c(O)c1 showed an EC50 of 8.62 mg/L (≈ 43.5 µM). Work on COc1cc(-c2oc3cc(OC)c(O)c(O)c3c(=O)c2OC)ccc1O [CHRYSOSPLENOL C] yielded an EC50 of 11.2 mg/L (≈ 31.1 µM). COc1cc2oc(-c3ccc(O)c(O)c3)c(OC)c(=O)c2c(O)c1OC [CHRYSOSPLENOL D] gave an EC50 of 13.9 mg/L (≈ 38.7 µM). For COc1cc(O)c2c(=O)c(OC)c(-c3ccc(OC)c(OC)c3)oc2c1 [RETUSIN], the EC50 was > 25 mg/L. For COc1cc(-c2oc3cc(OC)c(OC)c(O)c3c(=O)c2OC)ccc1O [CHRYSOSPLENOL B], the EC50 was 7.42 mg/L (≈ 19.8 µM). COc1cc(O)c2c(=O)c(OC)c(-c3cc(OC)c(O)cc3O)oc2c1 [CHRYSOSPLENOL F] was tested, and the EC50 was > 25 mg/L. Compound COc1cc(O)c2c(=O)c(OC)c(-c3cc(O)c(OC)cc3OC)oc2c1 [CHRYSOSPLENOL G] has an EC50 of 8.61 mg/L (≈ 23 µM). For COc1cc(O)c(-c2oc3cc(OC)c(OC)c(O)c3c(=O)c2OC)cc1OC [BRICKELLIN], the EC50 was > 25 mg/L. With COc1cc(O)c2c(=O)c(OC)c(-c3cc(OC)c(OC)cc3O)oc2c1 [CHRYSOSPLENOL E] the EC50 was > 25 mg/L. COc1cc(O)c2c(=O)c(OC)c(-c3cc(O)c(OC)cc3O)oc2c1 [OXYAYANIN A] showed an EC50 of 1.99 mg/L (≈ 5.52 µM).
